Reference: ChEMBL document CHEMBL1154676, “Synthetic mRNA splicing modulator compounds with in vivo antitumor activity” (J Med Chem, 2009)
Active and inactive are the calls of the source. The rule behind the calls is not given here.

Legend:
PC-3 = test: Cytotoxicity against human PC3 cells after 72 hrs by XTT assay; assay type: functional, cell-based; conditions: PC-3, 72 h
In short: (§1)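 Cells grown at 37 °C, 5% CO2; HFF in DMEM with 10% FBS, PrEC in prostate epithelial growth medium. Adherent lines seeded overnight, suspension lines same day; compounds diluted from DMSO stocks into media at various final concentrations, 72 h exposure. XTT reagent added 4 h, absorbance 490 nm (reference 690 nm). Growth as % of vehicle; IC50 from sigmoidal dose-response fit; mean ± SEM, three independent experiments.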

WiDr = test: Cytotoxicity against human WiDr cells after 72 hrs by XTT assay; assay type: functional, cell-based; in short: as §1
JVM-2 = test: Cytotoxicity against human JVM2 cells after 72 hrs by XTT assay; assay type: functional, cell-based; conditions: JVM-2, 72 h; in short: as §1
JeKo-1 = test: Anticancer activity against human JeKo1 cells transplanted in Es-1/SCID mouse assessed as decrease in tumor volume at 50 to 100 mg/kg, iv measured after 25 days; assay type: functional, organism-based
[1] = Cytotoxicity against human JeKo1 cells after 72 hrs by XTT assay; assay type: functional, cell-based; conditions: JeKo-1, 72 h; in short: as §1
HeLa [2] = test: Anticancer activity in human HeLa cells assessed as aggregation of SC35 and SF3b protein SAP155 at 10 uM after 4 hrs by immunofluorescence analysis; assay type: functional, cell-based
In short: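 HeLa cells on glass coverslips exposed 4 h to 10 μM compound in DMSO (DMSO-only control), fixed in cold methanol at −20 °C for 10 min. Stained with anti-SC35 or anti-SAP155 primary (1/100, 1 h, 37 °C), then Alexa Fluor 488 anti-mouse secondary (1/200). Splicing-factor distribution imaged by fluorescence microscopy at 60X.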

HeLa [3] = test: Inhibition of spliceosome splicing activity in human HeLa cells assessed as mRNA products at 0.5 to 10 uM by autoradiography; assay type: cell-based
[4] = Chemical stability in phosphate buffer assessed as half life at pH 7.4 at 37 degC; assay type: physicochemical

Compound	IC50 (PC-3) [nM]	IC50 (WiDr) [nM]	IC50 (JVM-2) [nM]	Activity (JeKo-1)	IC50 [1] [nM]	Activity (HeLa [2])	Activity (HeLa [3])	half-life [4] [h]
CC(/C=C/[C@@H]1C[C@](O)(CCl)CC(C)(C)O1)=C\C[C@H]1CC[C@@H](NC(=O)/C=C\[C@H](C)OC(=O)N2CCN(C3CCCCCC3)CC2)CC1	> 5000	> 1250	> 10000					
CC(/C=C/[C@@H]1C[C@]2(CO2)CC(C)(C)O1)=C\C[C@H]1OC[C@@H](NC(=O)/C=C\[C@H](C)OC(=O)C(C)C)CO1				Active	150	Active	Active	
CC(/C=C/[C@@H]1C[C@]2(CO2)CC(C)(C)O1)=C\C[C@H]1CC[C@@H](NC(=O)/C=C\[C@H](C)OC(=O)N2CCN(CCO)CC2)CC1	> 2500	> 1250	> 500		> 500			
CC(/C=C/[C@@H]1C[C@]2(CO2)CC(C)(C)O1)=C\C[C@H]1CC[C@@H](NC(=O)/C=C\[C@H](C)OC(=O)C2CCN(c3ccnc(C(F)(F)F)n3)CC2)CC1	> 10000	> 1000			> 1000			
CC(/C=C/[C@@H]1C[C@]2(CO2)CC(C)(C)O1)=C\C[C@H]1CC[C@@H](NC(=O)/C=C\[C@H](C)OC(=O)C2CCOCC2)CC1	2000				450			
CC(/C=C/[C@@H]1C[C@]2(CO2)CC(C)(C)O1)=C\C[C@H]1CC[C@@H](NC(=O)/C=C\[C@H](C)OC(=O)c2cccnc2)CC1	8100	170			170			
COc1cccc(N2CCN(C(=O)O[C@@H](C)/C=C\C(=O)N[C@H]3CC[C@@H](C/C=C(C)/C=C/[C@@H]4C[C@]5(CO5)CC(C)(C)O4)CC3)CC2)c1	> 2500	> 1250	> 500		> 500			
CC(/C=C/[C@@H]1C[C@]2(CO2)CC(C)(C)O1)=C\C[C@H]1CC[C@@H](NC(=O)/C=C\[C@H](C)OC(=O)c2ccco2)CC1	3500	140			140			
CC(=O)O[C@@H](C)/C=C\C(=O)N[C@@H]1C[C@H](C)[C@H](C/C=C(C)/C=C/[C@H]2O[C@](C)(O)C[C@@]3(CO3)[C@@H]2O)O[C@@H]1C								4
CC(/C=C/[C@@H]1C[C@]2(CO2)CC(C)(C)O1)=C\C[C@H]1CC[C@@H](NC(=O)/C=C\[C@H](C)OC(=O)c2ccccc2)CC1	4900	410			410			
CC(/C=C/[C@@H]1C[C@]2(CO2)CC(C)(C)O1)=C\C[C@H]1CC[C@@H](NC(=O)/C=C\[C@H](C)OC(=O)C2CCN(C)CC2)CC1	10000				> 1000			
CC(/C=C/[C@@H]1C[C@]2(CO2)CC(C)(C)O1)=C\C[C@H]1CC[C@@H](NC(=O)/C=C\[C@H](C)OC(=O)c2cccn2C)CC1	4300	390			390			
CC(/C=C/[C@@H]1C[C@]2(CO2)CC(C)(C)O1)=C\C[C@H]1CC[C@@H](NC(=O)/C=C\[C@H](C)OC(=O)N2CCN(C)CC2)CC1	> 2500	> 1250	> 500		> 500			
CC(/C=C/[C@@H]1C[C@]2(CO2)CC(C)(C)O1)=C\C[C@H]1CC[C@@H](NC(=O)/C=C\[C@H](C)O)CC1	10000	10000	1500		1600			
CC(/C=C/[C@@H]1C[C@]2(CO2)CC(C)(C)O1)=C\C[C@H]1CC[C@@H](NC(=O)/C=C\[C@H](C)OC(=O)N2CCN(C3CCCCCC3)CC2)CC1	> 5000		> 1000					
CC(=O)O[C@@H](C)/C=C\C(=O)N[C@H]1CC[C@@H](C/C=C(C)/C=C/[C@@H]2C[C@]3(CO3)CC(C)(C)O2)CC1					100			
